From ChEMBL document CHEMBL4673181, “An investigation of the antileishmanial properties of semi-synthetic saponins” (RSC Med Chem, 2020)

How the values were obtained:
[1] = Selectivity index, ratio of ED50 for mouse RAW264.7 cells to ED50 for antileishmanial activity against axenic amastigote stage of Leishmania mexicana (MNYC/BZ/62/M379); assay type: toxicity; details: read-out: Ratio ED50
Procedure, shortened: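 Selectivity index calculated as EC₅₀ in RAW macrophages (24 h alamarBlue cytotoxicity assay) divided by EC₅₀ against axenic L. mexicana amastigotes.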

[2] = Cytotoxicity against mouse RAW264.7 cells assessed as induction of cell killing incubated for 24 hrs by alamar blue dye based fluorescence analysis; details: read-out: ED50
Procedure, shortened: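 Mouse macrophages seeded at 2.5×10^5 mL⁻¹ in DMEM/10% HIFBS, 24 h at 37 °C, 5% CO₂. Then washed and held 24 h in DMEM/2% HIFBS. Compounds 100 μM to 0.41 μM in 2% HIFBS medium for 24 h. alamarBlue 4 h, then fluorescence at 560/600 nm. Cycloheximide (50 μM) positive, DMSO negative control. EC₅₀ derived.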

Leishmania mexicana [3] = assay: Antileishmanial activity against axenic amastigote stage of Leishmania mexicana (MNYC/BZ/62/M379) assessed as induction of parasite killing incubated for 24 hrs by alamar blue dye based fluorescence analysis; assay type: functional; details: read-out: ED50 (the source's name)
Procedure, shortened: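 L. mexicana axenic amastigotes (from promastigotes by pH/temperature shift; Schneider's with 20% HIFBS) at 4x10⁵ mL⁻¹, exposed to three-fold dilutions from 50 μM to 0.21 μM for 24 h at 33 °C in sealed plates. alamarBlue then added for another 24 h, fluorescence read at 560/600 nm. Amphotericin B (50 μM) positive, DMSO negative control. Duplicates on four occasions, EC₅₀ fitted.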

Leishmania mexicana [4] = assay: Antileishmanial activity against axenic amastigote stage of Leishmania mexicana (MNYC/BZ/62/M379) assessed as inhibition of parasite proliferation at 50 uM incubated for 24 hrs by alamar blue dye based fluorescence analysis; assay type: functional
Procedure, shortened: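 Primary single-point screen at 50 μM, in duplicate. Axenic L. mexicana amastigotes at 4x10⁵ mL⁻¹ incubated with compound 24 h at 33 °C in sealed plates, then alamarBlue for a further 24 h at the same temperature. Viability read by fluorescence at 560/600 nm against amphotericin B (50 μM) and DMSO controls.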

Leishmania mexicana [5] = assay: Antileishmanial activity against axenic amastigote stage of Leishmania mexicana (MNYC/BZ/62/M379) infected in mouse RAW264.7 cells assessed as induction of parasite killing incubated for 24 hrs by alamar blue dye based fluorescence analysis; assay type: functional
Procedure, shortened: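 RAW264.7 cells seeded at 2.5x10⁵ mL⁻¹ in DMEM with 10% HIFBS for 24 h at 37 °C, 5% CO₂, then infected with axenic amastigotes at 25x10⁵ mL⁻¹ in DMEM with 2% HIFBS for 24 h. Washed 5x, compound added for 24 h. Cells lysed with 0.05% SDS, then grown in Schneider's (pH7, 15% HIFBS) 48 h at 26 °C. alamarBlue 4 h, fluorescence 560/600 nm. Triplicate, three occasions.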

Compound | selectivity ratio [1] | CC50 at 24 h [2] | EC50 (Leishmania mexicana [3]) | inhibition at 50 µM (Leishmania mexicana [4]) | ED50 (Leishmania mexicana [5])
CC1(C)CC[C@]2(C(=O)O)CC[C@]3(C)C(=CC[C@@H]4[C@@]5(C)CC[C@H](O)[C@@](C)(C=O)[C@@H]5CC[C@]43C)[C@@H]2C1 | 3.8 | 36.6 µM | 9.6 µM | ≥ 95% | –
C[C@H](O)[C@H]1OC(C[C@@H]2OC[C@@]3(C)[C@@H]4CC[C@]5(C)[C@H](CC=C6[C@@H]7CC(C)(C)CC[C@]7(C(=O)O)CC[C@]65C)[C@@]4(C)CC[C@@H]3O2)[C@@H](O)[C@@H]1O (stereo partly drawn) | 2.9 | 30.2 µM | 10.3 µM | ≥ 95% | –
CC1(C)CC[C@]2(C(=O)O)CC[C@]3(C)C(=CC[C@@H]4[C@@]5(C)CC[C@@H]6O[C@H]([C@H](O)[C@@H](O)[C@H](O)[C@H](O)CO)OC[C@@]6(C)[C@@H]5CC[C@]43C)[C@@H]2C1 | 6.7 | 29.6 µM | 4.5 µM | ≥ 95% | –
CO[C@H]1O[C@H]([C@@H]2OC[C@@]3(C)[C@@H]4CC[C@]5(C)[C@H](CC=C6[C@@H]7CC(C)(C)CC[C@]7(C(=O)O)CC[C@]65C)[C@@]4(C)CC[C@@H]3O2)[C@@H](O)[C@H](O)[C@H]1O | 5 | 29.7 µM | 6 µM | ≥ 95% | –
CC1(C)CC[C@]2(C(=O)O)CC[C@]3(C)C(=CC[C@@H]4[C@@]5(C)CC[C@H](OC(=O)CCC(=O)O)[C@@](C)(COC(=O)CCC(=O)O)[C@@H]5CC[C@]43C)[C@@H]2C1 | > 44 | > 100 µM | 2.3 µM | ≥ 95% | >50 µM
COC(=O)[C@]12CCC(C)(C)C[C@H]1C1=CC[C@@H]3[C@@]4(C)CC[C@@H]5O[C@H](c6ccccc6C(=O)O)OC[C@@]5(C)[C@@H]4CC[C@@]3(C)[C@]1(C)CC2 | 0.5 | 4.8 µM | 10 µM | ≥ 95% | –
CC1(C)CC[C@]2(NC(=O)N3CCC[C@H]3C(=O)O)CC[C@]3(C)C(=CC[C@@H]4[C@@]5(C)CC[C@@H]6OC(C)(C)OC[C@@]6(C)[C@@H]5CC[C@]43C)[C@@H]2C1 | 6 | 5.4 µM | 0.9 µM | ≥ 95% | –
CC1(C)CC[C@]2(C(=O)O)CC[C@]3(C)C(=CC[C@@H]4[C@@]5(C)CC[C@@H]6O[C@H]([C@H](O)[C@@H](O)[C@H](O)CO)OC[C@@]6(C)[C@@H]5CC[C@]43C)[C@@H]2C1 | 3 | 29.2 µM | 9.7 µM | ≥ 95% | –
COC(=O)[C@]12CCC(C)(C)C[C@H]1C1=CC[C@@H]3[C@@]4(C)CC[C@@H]5O[C@H]([C@H](O)[C@@H](O)[C@H](O)[C@H](O)CO)OC[C@@]5(C)[C@@H]4CC[C@@]3(C)[C@]1(C)CC2 | 1.1 | 10.2 µM | 9.5 µM | ≥ 95% | –
CC(=O)OC[C@@]1(C)[C@@H]2CC[C@]3(C)[C@H](CC=C4[C@@H]5CC(C)(C)CC[C@]5(NC(=O)N5CCCC5)CC[C@]43C)[C@@]2(C)CC[C@@H]1O | 1 | 10.9 µM | 10.4 µM | ≥ 95% | –
CC1(C)CC[C@]2(C(=O)O)CC[C@]3(C)C(=CC[C@@H]4[C@@]5(C)CC[C@@H]6O[C@H](C[C@H]7O[C@H](CO)[C@@H](O)[C@H](O)[C@H]7O)OC[C@@]6(C)[C@@H]5CC[C@]43C)[C@@H]2C1 | 4.9 | 36.7 µM | 7.5 µM | ≥ 95% | –
CC(=O)OC[C@H](OC(C)=O)[C@H](OC(C)=O)[C@@H](OC(C)=O)[C@@H]1OC[C@@]2(C)[C@@H]3CC[C@]4(C)[C@H](CC=C5[C@@H]6CC(C)(C)CC[C@]6(C(=O)O)CC[C@]54C)[C@@]3(C)CC[C@@H]2O1 | 1.5 | 11.1 µM | 7.2 µM | ≥ 95% | –
C[C@@H]1O[C@@H](O[C@H]2[C@H](O[C@H]3CC[C@@]4(C)[C@@H](CC[C@]5(C)[C@@H]4CC=C4[C@@H]6CC(C)(C)CC[C@]6(C(=O)O)CC[C@]45C)[C@]3(C)CO)OC[C@H](O)[C@@H]2O)[C@H](O)[C@H](O)[C@H]1O [ALPHA-HEDERIN] | – | – | 19.6 µM | ≥ 95% | –
CC1(C)CC[C@]2(C(=O)O)CC[C@]3(C)C(=CC[C@@H]4[C@@]5(C)CC[C@H](O[C@@H]6O[C@H](CO)[C@@H](O)[C@H](O)[C@H]6O)[C@@](C)(CO)[C@@H]5CC[C@]43C)[C@@H]2C1 [Hederagenin-3-O-beta-D-glucopyranoside] | – | – | > 50 µM | ≥ 95% | –
